95 compounds from ChEMBL document CHEMBL4513216, “Probing the Open Global Health Chemical Diversity Library for Multistage-Active Starting Points for Next-Generation Antimalarials” (ACS Infect Dis, 2020) can be followed below.

A short description of this data set: Toxicity liver stage against HepG2, at 10uM. It is filed as cell-based. Details: test concentration 10 uM, cell line HepG2-A16-CD81EGFP. The settings on record: human, HepG2-A16-CD81EGFP cells; read-out: INHIBITION
The method in brief: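 Uninfected HepG2-A16-CD81EGFP cells, 3 × 10^3 per well, 1536-well, plated on prespotted compound at 10 μM final, parasite-free screening media added to match infected plates; puromycin 10 μM positive, DMSO 0.5% negative; run in parallel with 48 h PbLuc assay at 37 °C, 5% CO2; viability by CellTiter-Glo luminescence, normalized to controls.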
Take `COc1ccc(CCC(=O)NCCC2CCCO2)cc1Br` (stereo not given): the cytotoxicity at 10 µM came to 2.6%.

In the case of `CSCC[C@H](NC(=O)Cn1ccc2c(Br)cccc21)C(=O)O`, the cytotoxicity at 10 µM was -2.94%.

On to `Cc1nnsc1-c1nnc2sc(C3CCC3)nn12`, for which the cytotoxicity at 10 µM is -7.86%.

With `Cc1cc(C(=O)NCc2cc(C)oc2C)no1`, the cytotoxicity at 10 µM is -9.98%.

As for `Cc1cc(C(=O)N2CC[C@@H]3CN(C)S(=O)(=O)[C@@H]3CC2)no1`, the cytotoxicity at 10 µM was -7.55%.

`CCC(=O)N1CCC2(CC1)CC(CC(=O)NC1CC1)c1ccccc1O2` (stereo not given): the cytotoxicity at 10 µM came to 2.64%.

As for `O=C1COC2(CCN(Cc3ccco3)CC2)CN1Cc1cccnc1`, the cytotoxicity at 10 µM is -4.25%.

As to `CS(=O)(=O)N1CC(c2nc[nH]n2)c2cc(C(=O)NC3CCCC3)ccc21` (stereo not given), the cytotoxicity at 10 µM is -131%.

Take `CCS(=O)(=O)N1C[C@H]2CN(Cc3ccc(OC)cc3)C(=O)[C@H]2C1`: the cytotoxicity at 10 µM was -1.34%.

Consider `CC(C)Nc1ncnc2c1CCN(C(=O)[C@H]1CCCO1)CC2`, for which the cytotoxicity at 10 µM is -0.685%.

As for `O=C(Nc1ccccc1)N1CCC2(CC(=O)N(c3ccsc3)C2)C1` (stereo not given), the cytotoxicity at 10 µM worked out at 2.58%.

On to `Cc1ccoc1C(=O)N1CCO[C@H]2[C@H](OCc3ccncc3)CC[C@@H]21`, for which the cytotoxicity at 10 µM was 9.06%.

For `COc1cc2nc(C)n(CC(=O)NCCCN(C)C)c(=O)c2cc1OC`, the cytotoxicity at 10 µM amounted to 2.11%.

Turning to `O=C1CC2(CCN(S(=O)(=O)C3CC3)C2)CN1c1cncnc1` (stereo not given), the cytotoxicity at 10 µM is -11.9%.

On to `CCn1nnc2c1C(COC)CN(C(=O)COc1ccccc1)C2` (stereo not given), for which the cytotoxicity at 10 µM is -17.1%.

Take `O=C([C@@H]1CCO[C@@H]2CCN(Cc3cccnc3)C[C@H]21)N1CCCCO1`: the cytotoxicity at 10 µM is -1.17%.

With `COc1cccc(Cn2cc(N3C(=O)[C@H]4CCCC[C@H]4C3=O)cn2)c1`, the cytotoxicity at 10 µM is -11.9%.

With `Cc1cc(C(F)(F)F)nc(C2CCN(C(=O)CO)CC2)n1`, the cytotoxicity at 10 µM is -2.14%.

As to `CNc1cncc(C2CCCN2C(=O)CCn2ccnc2)n1` (stereo not given), the cytotoxicity at 10 µM was found to be 3.91%.

In the case of `COc1ccccc1CC(=O)N1CCN(Cc2ccco2)C[C@@H]1C`, the cytotoxicity at 10 µM was 2.08%.

For the compound `COCC(=O)N1CC(c2ccnc(Nc3cc(C(F)(F)F)ccn3)n2)C1`, the cytotoxicity at 10 µM is 11.2%.

Consider `Cc1nnc(Nc2cccc(C3CCN(Cc4ncc[nH]4)CC3)n2)s1`, for which the cytotoxicity at 10 µM was -24%.

As for `CCc1cc(C(=O)N2Cc3ccccc3OC3(CCOCC3)C2)on1`, the cytotoxicity at 10 µM was -9.54%.

Consider `Cc1sc2c(C3CCCN(C(C)C)C3)nc(C)n2c1C` (stereo not given), for which the cytotoxicity at 10 µM was -13.8%.

Consider `Cc1nc(C)c(C(=O)N2CCc3nc4sc(C)cc4c(=O)n3CC2)o1`, for which the cytotoxicity at 10 µM was -9.31%.

As to `CN1CCC(CN(C)C(=O)c2cc(C3CCCN3C)ccn2)CC1` (stereo not given), the cytotoxicity at 10 µM was -28.3%.

For `Cc1noc(C)c1-c1cccc(CC2CCN(C(=O)c3cscn3)C2)n1` (stereo not given), the cytotoxicity at 10 µM was -6.66%.

As for `O=C(c1ccccn1)N1CCC(Cc2cnc3[nH]ccc3c2)CC1`, the cytotoxicity at 10 µM is -7.75%.

As to `Cn1cc(C(=O)N2CCCC(Cc3cnccn3)C2)cn1` (stereo not given), the cytotoxicity at 10 µM is -8.16%.

Take `CCOc1ccc(N(CCC#N)C(=O)c2ccnc(SC)c2)cc1`: the cytotoxicity at 10 µM was -2.6%.

Take `CN(C)S(=O)(=O)c1ccc(F)c(NC(=O)COCC2CC2)c1`: the cytotoxicity at 10 µM is 3.71%.

`O=C(c1cc(C2CCCC2)no1)N1CCCCC1`: the cytotoxicity at 10 µM was -3.05%.

For `CC(C)Cn1ccnc1CNC(=O)NC(C)c1nccs1` (stereo not given), the cytotoxicity at 10 µM is -14.3%.

`O=C(C1CCCOC1)N(CC(F)F)c1cccc(Cl)c1` (stereo not given): the cytotoxicity at 10 µM amounted to 8.27%.

As to `Cc1nc(NS(=O)(=O)c2cc(Br)ccc2C)no1`, the cytotoxicity at 10 µM was found to be 1.68%.

With `COC(=O)C1CCCN1C(=O)c1ccc(Cl)cc1F` (stereo not given), the cytotoxicity at 10 µM was -7.7%.

For the compound `NS(=O)(=O)c1ccc(NCc2ccco2)c2ncccc12`, the cytotoxicity at 10 µM was -153%.

With `CN(Cc1csc2ccccc12)C(=O)NC1CCS(=O)(=O)C1` (stereo not given), the cytotoxicity at 10 µM is -42.1%.

With `Cc1ccc(C(=O)NCC(O)CN2CCCC2=O)cc1Cl` (stereo not given), the cytotoxicity at 10 µM is -8.69%.

With `Cc1cc(C)n(CC2CCN(CC(O)Cn3cccn3)CC2)n1` (stereo not given), the cytotoxicity at 10 µM is -5.58%.

As for `COCCC1(CNC(=O)Nc2ccc(-n3ccnn3)cc2)CCC1`, the cytotoxicity at 10 µM was -0.677%.

Take `Cc1nc(S(=O)(=O)NCCC(=O)NCc2ccsc2)cn1C`: the cytotoxicity at 10 µM stood at 3.68%.

Consider `Cc1cc(S(=O)(=O)N2CCCc3cc(Cl)ccc32)sc1C(=O)O`, for which the cytotoxicity at 10 µM was -16%.

With `CCN(CC(=O)NC)C(=O)c1cc(-c2cccc(Cl)c2)no1`, the cytotoxicity at 10 µM was determined as 8.5%.

With `O=S(=O)(Cc1ccccc1F)Cc1nnnn1C1CC1`, the cytotoxicity at 10 µM was -16.5%.

Consider `CCN(CC)S(=O)(=O)NCCc1cc(C)ccc1OC`, for which the cytotoxicity at 10 µM was -2.64%.

Regarding `CC1CN(C(=O)c2ccc(=O)n(C)c2)c2ccccc2NC1=O` (stereo not given), the cytotoxicity at 10 µM is -2.09%.

For `Cc1cc(C)cc(OCCCn2nc3ccccn3c2=O)c1`, the cytotoxicity at 10 µM is 3.95%.

As to `CC(=O)NCCc1ccc(S(=O)(=O)Nc2cc(F)ccc2C)s1`, the cytotoxicity at 10 µM is -13.6%.

For the compound `CC(CO)(NC(=O)NCc1ccc(Br)s1)C1CC1` (stereo not given), the cytotoxicity at 10 µM came out at 4.68%.

As to `Cc1cncc(NC(=O)c2ccc(CN3CCC(CO)CC3)cc2)c1`, the cytotoxicity at 10 µM is 19%.

For the compound `CCCS(=O)(=O)NC(=O)c1ccc(Br)o1`, the cytotoxicity at 10 µM was -6.11%.

As to `O=C(Nc1ccccc1Oc1cccc(F)c1)C1CCS(=O)(=O)C1` (stereo not given), the cytotoxicity at 10 µM came out at 2.64%.

`CCc1ccc(CC)c(NCC(=O)N2CCCC(NC(C)=O)C2)c1` (stereo not given): the cytotoxicity at 10 µM was -5.87%.

As for `CCOCC(O)CN1CCN(C(=O)c2cccc(F)c2)CC1` (stereo not given), the cytotoxicity at 10 µM is -11.1%.

With `Cc1ccc2c(c1)[C@@H](CC(=O)N1CCN(C)CC1)CCO2`, the cytotoxicity at 10 µM was -11.1%.

As for `CCC(CO)N(Cc1ccco1)C(=O)c1sccc1NC(C)=O` (stereo not given), the cytotoxicity at 10 µM was found to be 3.36%.

For the compound `COc1ccc2c(c1)OCC(CNC(=O)c1cc(C(C)C)on1)C2` (stereo not given), the cytotoxicity at 10 µM turned out to be 0.0723%.

For `Cc1ccc(F)c(C(=O)N2C[C@@H](C(=O)O)[C@H](c3ccccc3)C2)c1Cl`, the cytotoxicity at 10 µM was -6.06%.

With `Cc1cccc(CNC2CC(=O)N(CCc3cccc(Cl)c3)C2)n1` (stereo not given), the cytotoxicity at 10 µM is -134%.

As for `COCc1noc(CC2CN(c3ncnc4sc(C)c(C)c34)CCO2)n1` (stereo not given), the cytotoxicity at 10 µM was -0.649%.

Consider `Fc1cccc(C2CCCCN2Cc2nc(-c3cnccn3)no2)c1` (stereo not given), for which the cytotoxicity at 10 µM is -3.02%.

`COc1cc(C(=O)N2CC[C@@H](NC(=O)c3ccccn3)[C@H](O)C2)ccn1`: the cytotoxicity at 10 µM is 0.894%.

Take `CN(Cc1cc(C2CC2)on1)C(=O)CN1C(=O)OC(C)(C)C1=O`: the cytotoxicity at 10 µM was -127%.

Consider `COc1ccc(OCc2cc(C(=O)N3CC=CC3)n[nH]2)c(Cl)c1`, for which the cytotoxicity at 10 µM turned out to be 7.26%.

In the case of `Cc1nnc2sc(-c3cc(C(C)C)n[nH]3)nn12`, the cytotoxicity at 10 µM is -7.88%.

With `CCC(=O)N1CCN(c2cc(-n3cnc(C)c3C)nc(C)n2)CC1`, the cytotoxicity at 10 µM was -4.56%.

For the compound `O=C(Cc1cnccn1)N1CCC(c2nccn2CC2CC2)CC1`, the cytotoxicity at 10 µM is -7.54%.

As to `COCCN(C)C[C@@H]1CN(C(=O)c2c(C)cccc2OC)C[C@@H]1CO`, the cytotoxicity at 10 µM is -4.26%.

On to `CC(NC(=O)Cc1cccs1)c1nnc2n1CCC2` (stereo not given), for which the cytotoxicity at 10 µM is -7.56%.

Regarding `Cn1cnc(S(=O)(=O)NCCCN2CCCCCC2=O)c1Cl`, the cytotoxicity at 10 µM was -15.6%.

Regarding `CC(C)c1ccc(OCCNC(=O)N2CCS(=O)(=O)CC2)cc1`, the cytotoxicity at 10 µM is -5.54%.

Turning to `CCOc1ccccc1CNC(=O)N1CCC(Cc2cnn(C)c2)C1` (stereo not given), the cytotoxicity at 10 µM was -7.3%.

As to `CC(C)c1nnc2n1CCN(CC(=O)N1CCc3sccc3C1)C2`, the cytotoxicity at 10 µM was -10.4%.

Take `Cc1nc(C)n(CC2CCCCN2Cc2nc(-c3ccco3)no2)n1` (stereo not given): the cytotoxicity at 10 µM was -10.6%.

Turning to `Cc1cc(C)n(CC2CCCN2C(=O)CCc2ccncc2)n1` (stereo not given), the cytotoxicity at 10 µM is -14.4%.

Consider `CC(C)c1nc2c(n1C)CCN(CC(=O)Nc1nncs1)C2`, for which the cytotoxicity at 10 µM is -10.1%.

Take `CC(C)c1nnc2n1CCN(C(=O)c1ccc3c(c1)CCC3)C2`: the cytotoxicity at 10 µM was -10.7%.

Take `COc1ccccc1NC(=O)NCCCn1nc2ccccn2c1=O`: the cytotoxicity at 10 µM was -18%.

In the case of `Cc1cc(C2CCCN2Cc2nc3ccccc3o2)on1` (stereo not given), the cytotoxicity at 10 µM is -17%.

`O=C1COc2ccc(C(=O)N3CCCC(n4ccnc4)C3)cc2N1` (stereo not given): the cytotoxicity at 10 µM is -13.5%.

With `c1ccc(-n2nnnc2CN2CCCC(Cn3cncn3)C2)cc1` (stereo not given), the cytotoxicity at 10 µM turned out to be 0.962%.

As for `Fc1ccc(CN2CCCN(Cc3cscn3)CC2)cc1`, the cytotoxicity at 10 µM was 2.62%.

Turning to `Cn1ccnc1CNC(=O)c1ccnc(C2CCNCC2)c1`, the cytotoxicity at 10 µM was 5.8%.

Take `CN(C)c1ncc(-c2cncn2CCc2ccc3c(c2)OCCO3)cn1`: the cytotoxicity at 10 µM was -1.04%.

`Cc1c[nH]nc1C1CCCN1Cc1ncc[nH]1` (stereo not given): the cytotoxicity at 10 µM was found to be 4.99%.

Regarding `N#Cc1cccc(CN2Cc3nccn3CC(CN3CCCC3)C2)c1` (stereo not given), the cytotoxicity at 10 µM was -135%.

As to `COc1ccc(C[C@H]2CN(C(=O)c3ccc(C)nc3)CC[C@@H]2OC)cc1`, the cytotoxicity at 10 µM is 4.76%.

Regarding `CN1CC(=O)N(c2ccsc2)CC12CCN(S(C)(=O)=O)C2` (stereo not given), the cytotoxicity at 10 µM is -26.1%.

For `CCC(CC)C(=O)N1CCOC2(COCCN(CC(=O)NC)C2)C1` (stereo not given), the cytotoxicity at 10 µM was determined as 2.35%.

Consider `CC(C)CCN1CCC2(CC1)CN(C(=O)c1cnccn1)CCO2`, for which the cytotoxicity at 10 µM was -12.6%.

As for `CCc1ccc(CN2C[C@@H]3COC[C@H](NS(C)(=O)=O)[C@@H]3C2)o1`, the cytotoxicity at 10 µM was -2.01%.

Turning to `Cc1noc(C)c1CN1C[C@H](OCC2CCN(C)CC2)[C@H]2COC[C@H]21`, the cytotoxicity at 10 µM is -4.49%.

`N#Cc1ccccc1CN1C[C@@H]2CC[C@H]1CN(C(=O)c1cccnc1)C2`: the cytotoxicity at 10 µM is -0.849%.

For the compound `CCn1cc(-n2cc3nc(N(C)C)[nH]cc-3c2=O)cn1`, the cytotoxicity at 10 µM is 10.2%.
